pIC50: −log10 of the molar value. Values after ≈ are worked out from the molar mass of the structure shown.
Columns and labels:
Histoplasma capsulatum [1] = assay: Fungistatic activity against Histoplasma capsulatum OSU76 after 2 to 24 hrs by colony forming assay; type: functional, organism-based
[2] = Therapeutic index, ratio of IC50 for mouse P388D1 cells to IC50 for Histoplasma capsulatum G217B ATCC 26032; type: toxicity; conditions: read-out: Ratio IC50
Procedure, shortened: (§1)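 Ratio of P388D1 IC50 (72 h resazurin viability, 80 to 0.3 µM) to yeast IC50 from RPMI/HEPES pH 7.0 broth dilution with A595 turbidity and 4-parameter regression.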

Cryptococcus neoformans [3] = assay: Antifungal activity against Cryptococcus neoformans TDY271 after 72 hrs by microdilution assay; type: functional, organism-based; conditions: TDY271, 72 h
Cryptococcus neoformans [4] = assay: Antifungal activity against fluconazole-resistant Cryptococcus neoformans serotype A TES9 harboring erg11 mutant measured over 4 days; type: functional, organism-based; conditions: TES9, 96 h
Procedure, shortened: (§2)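 YPD-grown exponential-phase yeasts, hemacytometer-counted, diluted into RPMI buffered to pH 7.0 with 25 mM HEPES (or pH 5.0 with […] for pH comparison) at 2 x 10^3 per well; two-fold series 40 to 0.078 µM, 37 °C, agitated twice daily. A595 followed over 4 days versus DMSO controls; day-3 turbidity fitted by 4-parameter regression for IC50; MIC = growth ≤10% of untreated.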

Cryptococcus neoformans [5] = assay: Antifungal activity against wild type fluconazole-sensitive Cryptococcus neoformans serotype A H99 at pH 5 measured over 4 days; type: functional, organism-based; conditions: var grubii H99 , 96 h; procedure, shortened: as §2
[6] = Aqueous solubility of the compound at pH 7; type: physicochemical; conditions: aqueous medium
Cryptococcus neoformans [7] = assay: Antifungal activity against fluconazole-resistant Cryptococcus neoformans serotype A MRL862 harboring erg11 mutant measured over 4 days; type: functional, organism-based; conditions: MRL862, 96 h; procedure, shortened: as §2
Cryptococcus neoformans [8] = assay: Antifungal activity against wild-type fluconazole-sensitive Cryptococcus neoformans serotype D B3501 measured over 4 days; type: functional, organism-based; conditions: B3501, 96 h; procedure, shortened: as §2
P388D1 = assay: Cytotoxicity against mouse P388D1 cells assessed as reduction in cell viability after 72 hrs by resazurin-based fluorescence assay; conditions: P388D1, 72 h
Procedure, shortened: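 P388D1 cells in Ham's F-12 + 10% FBS + 2 mM L-glutamine seeded at 5 x 10^3 per well, adhered overnight, exposed to compounds 80 to 0.3 µM for 72 h. Viability read as resorufin fluorescence (530/590 nm) after 0.1 mM resazurin, pre-saturation time points, versus untreated cells; three biological replicates; IC50 by non-linear regression.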

Cryptococcus neoformans [9] = assay: Antifungal activity against wild type fluconazole-sensitive Cryptococcus neoformans serotype A H99 at pH 7 measured over 4 days; type: functional, organism-based; conditions: var grubii H99 , 96 h; procedure, shortened: as §2
[10] = Therapeutic index, ratio of IC50 for mouse P388D1 cells to IC50 for wild type Cryptococcus neoformans serotype A H99; type: toxicity; conditions: read-out: Ratio IC50; procedure, shortened: as §1
[11] = Ratio of aqueous solubility at pH 5 to aqueous solubility at pH 7; type: physicochemical; conditions: buffer
Histoplasma capsulatum [12] = assay: Antifungal activity against Histoplasma capsulatum G217B ATCC 26032 at pH 7 measured over 5 days; type: functional, organism-based; conditions: G217B ATCC 26032, 120 h
Procedure, shortened: (§3)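 Yeasts pre-grown in HMM (37 °C, 5% CO2) to exponential phase, counted by hemacytometer, diluted into RPMI buffered with 25 mM HEPES (pH 7.0) or 25 mM MOPS (pH 5.0) at 5 x 10^5 per well; two-fold dilutions 40 to 0.078 µM, 37 °C, agitated twice daily. A595 read over 5 days, normalized to DMSO controls; 4-day data fitted by 4-parameter regression for IC50; MIC = ≤10% growth.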

[13] = Therapeutic index, ratio of IC50 for mouse P388D1 cells to IC50 for Histoplasma capsulatum OSU76; type: toxicity; conditions: read-out: Ratio IC50
Histoplasma capsulatum [14] = assay: Antifungal activity against RFP expressing Histoplasma capsulatum infected in LacZ-expressing mouse P388D1 cells incubated for 6 days measured daily by fluorescence assay; type: functional, organism-based
Procedure, shortened: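 LacZ-expressing P388D1 macrophages (3x10^4 per well, adhered 3 h) infected with RFP Histoplasma yeasts at MOI 1:2 for 3 h, medium replaced with F-12 + 10% serum, overnight at 37 °C, then compound gradient added for 6 days. RFP fluorescence (530/590 nm) read daily; day-4 values relative to untreated infected cells fitted by non-linear regression; triplicate.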

Histoplasma capsulatum [15] = assay: Antifungal activity against Histoplasma capsulatum G217B ATCC 26032 at pH 5 measured over 5 days; type: functional, organism-based; conditions: G217B ATCC 26032, 120 h; procedure, shortened: as §3
[16] = Aqueous solubility of the compound at pH 5; type: physicochemical; conditions: aqueous medium

Structure (SMILES) | selectivity ratio [2] | pIC50 (Cryptococcus neoformans [5]) | MIC90 (Cryptococcus neoformans [5]) [µM] | solubility [6] [µg/mL] | pIC50 (P388D1) | pIC50 (Cryptococcus neoformans [9]) | MIC90 (Cryptococcus neoformans [9]) [µM] | selectivity ratio [10] | Ratio [11] | pIC50 (Histoplasma capsulatum [12]) | MIC90 (Histoplasma capsulatum [12]) [µM] | pIC50 (Histoplasma capsulatum [15]) | MIC90 (Histoplasma capsulatum [15]) [µM] | solubility [16] [µg/mL] | other results
O=C(Nc1ncc(Cc2cccc3ccccc23)s1)C1CCCCC1 | > 83 | 5.52 | 5 (≈ 1.75 µg/mL) | 4 (≈ 11.4 µM) | < 4.40 | 6.17 | 1.25 (≈ 0.438 µg/mL) | > 60 | 1 | 6.32 | 1.25 (≈ 0.438 µg/mL) | 5.17 | 10 (≈ 3.5 µg/mL) | 4 (≈ 11.4 µM) | pIC50 (Histoplasma capsulatum [1]): 6.06; pIC50 (Cryptococcus neoformans [3]): 5.90; pIC50 (Cryptococcus neoformans [4]): 6.70; MIC90 (Cryptococcus neoformans [4]): 0.63 µM (≈ 0.221 µg/mL); pIC50 (Cryptococcus neoformans [7]): 6.64; MIC90 (Cryptococcus neoformans [7]): 0.63 µM (≈ 0.221 µg/mL); pIC50 (Cryptococcus neoformans [8]): 6.74; MIC90 (Cryptococcus neoformans [8]): 0.63 µM (≈ 0.221 µg/mL); selectivity ratio [13]: 63; MIC (Histoplasma capsulatum [14]; 144 h): 2.5 µM (≈ 0.876 µg/mL); pIC50 (Histoplasma capsulatum [14]; P388D1, 144 h): 5.90
O=C(Nc1ncc(Cc2ccnc3ccccc23)s1)C1CCCCC1 | 5 | 5.37 | 10 (≈ 3.51 µg/mL) | 70 (≈ 199 µM) | 4.86 | 5.49 |  | 5 | 1.9 | 5.52 |  | 4.78 | 40 (≈ 14.1 µg/mL) | 130 (≈ 370 µM) | 
O=C(Nc1ncc(Cc2ccccn2)s1)C1CCCCC1 | > 2 | 4.81 | > 40 | 340 (≈ 1130 µM) | < 4.40 | 5.14 | 20 (≈ 6.03 µg/mL) | > 6 | 1.4 | 4.74 | 40 (≈ 12.1 µg/mL) | < 4.70 | > 40 | 480 (≈ 1590 µM) | 
O=C(CCC1CCCCC1)Nc1ncc(Cc2ccccn2)s1 | > 5 | < 4.70 | > 40 | 40 (≈ 121 µM) | < 4.40 | < 4.70 |  |  | 1.5 | 5.09 | 20 (≈ 6.59 µg/mL) | < 4.70 | > 40 | 60 (≈ 182 µM) | 

From ChEMBL document CHEMBL4219175, “Synthesis and biological evaluation of aminothiazoles against Histoplasma capsulatum and Cryptococcus neoformans” (Bioorg Med Chem, 2018)
